Assay results: ChEMBL document CHEMBL1122066, “Arylhydroxamic acid N,O-acyltransferase substrates. Acetyl transfer and electrophile generating activity of N-hydroxy-N-(4-alkyl-, 4-alkenyl-, and 4-cyclohexylphenyl)acetamides” (J Med Chem, 1982)

Legend:
[1] = test system: arylhydroxamic acid N,O-acyltransferase (Mesocricetus auratus); experiment: Tested for its arylhydroxamic acid N,O-Acyltransferase (AHAT) catalyzed transacetylation of aminoazobenzene with partially purified hepatic enzyme in hamster; set-up: Rate: unit not given here
Rattus norvegicus [2] = organism: Rattus norvegicus; experiment: Tested for its arylhydroxamic acid N,O-Acyltransferase (AHAT) catalyzed transacetylation of aminoazobenzene with partially purified hepatic enzyme in rat; assay type: functional
Outline: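 Rat liver AHAT came from 105000g cytosol, partially purified 2- to 3-fold by ammonium sulfate. It was assayed at 1.0 mg/mL protein in pH 7.0 pyrophosphate/1 mM DTT/KCl with hydroxamic acid (1.0 mM) and AAB (0.15 mM) for 5 min at 37 °C in air. The reaction was stopped with TCA/EtOH and read at 497 nm, with a heat-denatured enzyme control. Rates are mean ± SE, N = 3–4, run in triplicate.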

Cricetinae gen. sp. [3] = experiment: Aminoazobenzene transacetylation inhibition by partially purified hepatic enzyme using iodo acetamide as inhibitor (1.0 mM) in hamster; assay type: functional; conditions: Cricetulus griseus
Outline: (§1)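 Rat or hamster liver cytosol (105000g supernatant), partially purified by ammonium sulfate fractionation, was incubated 5 min with the sulfhydryl reagent (1.0 mM). AAB transacetylation was then run in pH 7.0 pyrophosphate/1 mM DTT at 37 °C with hydroxamic acid donor (1.0 mM final) and AAB (0.15 mM final). It was stopped with TCA/EtOH and read at 497 nm. Values are % inhibition, means of 2–3 triplicate experiments.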

Rattus norvegicus [4] = organism: Rattus norvegicus; experiment: Aminoazobenzene transacetylation inhibition by partially purified hepatic enzyme using iodo acetamide as inhibitor (1.0 mM) in rat; assay type: functional
Outline: as §1

Cricetinae gen. sp. [5] = experiment: Aminoazobenzene transacetylation inhibition by partially purified hepatic enzyme using N-ethyl maleimide as inhibitor (1.0 mM) in hamster; assay type: functional; conditions: Cricetulus griseus
Outline: as §1

[6] = test system: arylhydroxamic acid N,O-acyltransferase (Mesocricetus auratus); experiment: Tested for its arylhydroxamic acid N,O-Acyltransferase (AHAT) catalyzed transacetylation of aminoazobenzene with hamster hepatic enzyme before dialysis
Cricetulus griseus = organism: Cricetulus griseus; experiment: Tested for its arylhydroxamic acid N,O-Acyltransferase (AHAT) catalyzed transacetylation of aminoazobenzene with hamster hepatic enzyme after dialysis; assay type: functional
Outline: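 Hamster enzyme (partially purified by ammonium sulfate) was preincubated 20 min at 37 °C in air with the hydroxamic acid; controls had ethanol only. It was then dialyzed 6 h at 4 °C against N2-sparged pH 7.0 pyrophosphate/1 mM DTT/2% EtOH with three buffer changes. Portions taken before and after dialysis were assayed with AAB plus the same hydroxamic acid for 5 or 8 min, read at 497 nm. Rates are nmol/mg/min, mean of two triplicate experiments.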

Cricetinae gen. sp. [7] = experiment: Aminoazobenzene transacetylation inhibition by partially purified hepatic enzyme using 4-chloro mercuri benzenesulfonate as inhibitor (1.0 mM) in hamster; assay type: functional; conditions: Cricetulus griseus
Outline: as §1

Rattus norvegicus [8] = organism: Rattus norvegicus; experiment: Aminoazobenzene transacetylation inhibition by partially purified hepatic enzyme using 4-chloro mercuri benzenesulfonate as inhibitor (1.0 mM) in rat; assay type: functional
Outline: as §1

Rattus norvegicus [9] = organism: Rattus norvegicus; experiment: Aminoazobenzene transacetylation inhibition by partially purified hepatic enzyme using N-ethyl maleimide as inhibitor (1.0 mM) in rat; assay type: functional
Outline: as §1

Cricetinae gen. sp. [10] = experiment: Aminoazobenzene transacetylation inhibition by partially purified hepatic enzyme using iodo acetamide as inhibitor (1.0 mM) in hamster; conditions: at 1 mM
[11] = test system: arylhydroxamic acid N,O-acyltransferase (Mesocricetus auratus); experiment: Tested for its arylhydroxamic acid N,O-Acyltransferase (AHAT) catalyzed transacetylation of aminoazobenzene with hamster hepatic enzyme after dialysis

SMILES | Rate [1] | Rate (Rattus norvegicus [2]) | further results
CCCc1ccc(N(O)C(C)=O)cc1 | 5.3 | 3.1 nmol/min/mg | –
CC(=O)N(O)c1ccc(-c2ccccc2)cc1 | 22.4 | 5.8 nmol/min/mg | inhibition (Cricetinae gen. sp. [3]): 100%; inhibition (Rattus norvegicus [4]): 95%; inhibition (Cricetinae gen. sp. [5]): 100%; Rate (mg of protein) [6]: 6.3; Rate (mg of protein) (Cricetulus griseus): 6.9; inhibition (Cricetinae gen. sp. [7]): 100%; inhibition (Rattus norvegicus [8]): 100%; inhibition (Rattus norvegicus [9]): 92%
CCCCc1ccc(N(O)C(C)=O)cc1 | 8.8 | 4.7 nmol/min/mg | –
C/C=C/c1ccc(N(O)C(C)=O)cc1 | 13 | 5.9 nmol/min/mg | –
CC(=O)N(O)c1ccc(C2CCCCC2)cc1 | – | 4.7 nmol/min/mg | inhibition (Rattus norvegicus [4]; at 1 mM): 99%; inhibition (Cricetinae gen. sp. [10]): 100%; inhibition (Cricetinae gen. sp. [5]; at 1 mM): 96%; Rate (mg of protein) [6]: 3.2; Rate (mg of protein) [1]: 9.4; inhibition (Cricetinae gen. sp. [7]; at 1 mM): 100%; inhibition (Rattus norvegicus [8]; at 1 mM): 100%; inhibition (Rattus norvegicus [9]; at 1 mM): 100%; Rate (mg of protein) [11]: 1.7
CCc1ccc(N(O)C(C)=O)cc1 | 3.5 | 2.1 nmol/min/mg | –
CCCCCc1ccc(N(O)C(C)=O)cc1 | 13.8 | 5.2 nmol/min/mg | –

Now from value to compound, other results behind:

Rate [1] | Rate (Rattus norvegicus [2]) | SMILES | further results
13.1 | 5.7 nmol/min/mg | CC(=O)N(O)c1ccc(C=C(C)C)cc1 | –
0.6 | 0.2 nmol/min/mg | CC(=O)N(O)c1ccccc1 | –
6.6 | 3.3 nmol/min/mg | C=Cc1ccc(N(O)C(C)=O)cc1 | –
2.1 | 1.1 nmol/min/mg | CC(=O)N(O)c1ccc(C)cc1 | –
